Calls of active or inactive are those of the source. No cut-off for these calls is given here.
Assays:
[1] = Cytotoxicity against human […] cells infected with HCV 1A; assay type: cell-based
[2] = Cytotoxicity against african green monkey Vero cells after 48 hrs by XTT assay; assay type: cell-based; conditions: chlorocebus sabaeus
Procedure, shortened: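 Vero monolayers incubated with serial compound dilutions for 48 h. XTT added for 4 h, and formazan quantified spectrophotometrically. CC50, the 50% cytotoxic concentration, derived by nonlinear regression.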

[3] = Cytotoxicity against human […] cells infected with HCV 1B; assay type: cell-based
dengue virus type 2 = assay: Antiviral activity against Dengue virus 2 infected in Vero cells after 3 days by fluorescence microscopy; assay type: functional, organism-based; conditions: 72 h
Procedure, shortened: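 Vero cells, 20,000/well, seeded the day before in DMEM with L-glutamine, 2% FBS and penicillin/streptomycin. Two-fold serial compound dilutions added in triplicate; DENV-2 added 1 h later at MOI 0.3 IU/cell. Incubated 3 days at 37 °C, 5% CO2. Cells fixed and permeabilized, then stained with DENV-2-specific antibody and Cy3 anti-mouse IgG. Imaged by fluorescence microscopy; EC50 by nonlinear regression.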

[4] = (§1) Cytotoxicity against human HeLaS3 cells after 3 days by XTT assay; assay type: functional, cell-based; conditions: HeLa S3, 72 h
Procedure, shortened: (§2)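 ATCC lines HL60, HeLa S3, CCRF-CEM and HepG2 exposed to compound for 3 days. Viability read by metabolic XTT tetrazolium reduction.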

Hepatitis C virus [5] = assay: Antiviral activity against HCV 1B infected in […] cells; assay type: functional, organism-based, Hepacivirus hominis; conditions: genotype 1b
[6] = Cytotoxicity against human […] cells infected with HCV 2A; assay type: cell-based
Hepatitis C virus [7] = assay: Antiviral activity against HCV 2A infected in […] cells; assay type: functional, organism-based, Hepacivirus hominis; conditions: genotype 2a
HL-60 = assay: Cytotoxicity against human HL60 cells after 3 days by XTT assay; assay type: functional, cell-based; conditions: for IC50: HL-60, 72 h; procedure, shortened: as §2
Hepatitis C virus [8] = assay: Antiviral activity against HCV 1A infected in […] cells; assay type: functional, organism-based, Hepacivirus hominis; conditions: subtype 1a
HepG2 = assay: Cytotoxicity against human HepG2 cells after 3 days by XTT assay; assay type: functional, cell-based; conditions: for IC50: HepG2, 72 h; procedure, shortened: as §2
CCRF-CEM = assay: Cytotoxicity against human CCRF-CEM cells after 3 days by XTT assay; assay type: functional, cell-based; conditions: for IC50: 72 h; procedure, shortened: as §2
[9] = Selectivity index, ratio of CC50 for african green monkey Vero cells to EC50 for Dengue virus 2 infected in Vero cells; assay type: toxicity, cell-based; conditions: read-out: Ratio CC50/EC50
HeLa S3 = assay: as §1; assay type: functional, cell-based; procedure, shortened: as §2

EC50 (dengue virus type 2) | EC50 (Hepatitis C virus [5]) | EC50 (Hepatitis C virus [7]) | EC50 (Hepatitis C virus [8]) | Compound | CC50 [1] | CC50 at 48 h [2] | CC50 [3] | IC50 [4] | CC50 [6] | IC50 (HL-60) | IC50 (HepG2) | IC50 (CCRF-CEM) | selectivity ratio [9] | Activity (HeLa S3) | Activity (HL-60) | Activity (HepG2) | Activity (CCRF-CEM)
15.4 µM | 4.83 µM | 8.77 µM | 6.13 µM | Nc1ncnc2c1c1cc(-c3cc4ccccc4o3)ccc1n2[C@@H]1O[C@H](CO)[C@@H](O)[C@H]1O | 14.5 µM | > 100 µM | 28 µM | 93 µM | 18 µM | 87 µM | 60 µM | 32 µM | > 6.5 |  |  |  | 
39.6 µM | 11.1 µM | > 44 µM | 30.6 µM | Nc1ncnc2c1c1ccccc1n2[C@@H]1O[C@H](CO)[C@@H](O)[C@H]1O | > 44 µM | 43.5 µM | > 44 µM |  | > 44 µM |  |  |  | 1.1 | inactive | inactive | inactive | inactive
18.8 µM | 7.38 µM | 13.8 µM | 10.1 µM | Nc1ncnc2c1c1cc(-c3ccsc3)ccc1n2[C@@H]1O[C@H](CO)[C@@H](O)[C@H]1O | 17.3 µM | 46.3 µM | 25.6 µM |  | 30.2 µM |  |  |  | 2.5 | inactive | inactive | inactive | inactive
 |  |  |  | Nc1ncnc2c1c1cc(-c3ccccc3)ccc1n2[C@@H]1O[C@H](CO)[C@@H](O)[C@H]1O |  |  |  |  |  |  |  |  |  | inactive | inactive | inactive | inactive
 |  |  |  | Nc1ncnc2c1c1c(-c3ccccc3)cccc1n2[C@@H]1O[C@H](CO)[C@@H](O)[C@H]1O |  |  |  |  |  |  |  |  |  | inactive | inactive | inactive | inactive
 |  |  |  | Nc1ncnc2c1c1cc(Cl)ccc1n2[C@@H]1O[C@H](CO)[C@@H](O)[C@H]1O |  |  |  |  |  |  |  |  |  | inactive | inactive | inactive | inactive
 |  |  |  | Nc1ncnc2c1c1cc(-c3ccco3)ccc1n2[C@@H]1O[C@H](CO)[C@@H](O)[C@H]1O |  |  |  |  |  |  |  |  |  | inactive | inactive | inactive | inactive
0.85 µM | 0.32 µM | 1.28 µM | 0.53 µM | Nc1ncnc2c1c1c(Cl)cccc1n2[C@@H]1O[C@H](CO)[C@@H](O)[C@H]1O | 1.16 µM | 1.14 µM | 1.71 µM | 21 µM | 1.66 µM | 17 µM | 21 µM | 12 µM | 1.3 |  |  |  | 
 | 7.07 µM | > 44 µM | 21.3 µM | CN(C)c1ncnc2c1c1ccccc1n2[C@@H]1O[C@H](CO)[C@@H](O)[C@H]1O | > 44 µM |  | > 44 µM |  | > 44 µM |  |  |  |  | inactive | inactive | inactive | inactive
 | 8.75 µM | 24.9 µM | 10 µM | Nc1ncnc2c1c1cc(-c3cccs3)ccc1n2[C@@H]1O[C@H](CO)[C@@H](O)[C@H]1O | 18.1 µM |  | > 44 µM |  | > 44 µM |  |  |  |  | inactive | inactive | inactive | inactive
 |  |  |  | Nc1ncnc2c1c1c(-c3ccco3)cccc1n2[C@@H]1O[C@H](CO)[C@@H](O)[C@H]1O |  |  |  |  |  |  |  |  |  | inactive | inactive | inactive | inactive
 | 0.34 µM | > 44 µM | 0.56 µM | Cc1ncnc2c1c1ccccc1n2[C@@H]1O[C@H](CO)[C@@H](O)[C@H]1O | > 44 µM |  | > 44 µM | 11 µM | > 44 µM | 54 µM | 15 µM | 82 µM |  |  |  |  | 
 |  |  |  | C[n+]1cnc2c(c1N)c1ccccc1n2[C@@H]1O[C@H](CO)[C@@H](O)[C@H]1O |  |  |  |  |  |  |  |  |  | inactive | inactive | inactive | inactive
14.8 µM | 8.81 µM | > 44 µM | > 44 µM | CCCCc1cccc2c1c1c(N)ncnc1n2[C@@H]1O[C@H](CO)[C@@H](O)[C@H]1O | > 44 µM | 62.9 µM | > 44 µM |  | > 44 µM |  |  |  | 4.3 | inactive | inactive | inactive | inactive
 |  |  |  | OC[C@H]1O[C@@H](n2c3ccccc3c3c(C4CC4)ncnc32)[C@H](O)[C@@H]1O |  |  |  |  |  |  |  |  |  | inactive | inactive | inactive | inactive
 |  |  |  | Nc1ncnc2c1c1cc(-c3ccoc3)ccc1n2[C@@H]1O[C@H](CO)[C@@H](O)[C@H]1O |  |  |  |  |  |  |  |  |  | inactive | inactive | inactive | inactive
 |  |  |  | Nc1ncnc2c1c1c(-c3ccsc3)cccc1n2[C@@H]1O[C@H](CO)[C@@H](O)[C@H]1O |  |  |  |  |  |  |  |  |  | inactive | inactive | inactive | inactive

Source: ChEMBL document CHEMBL2413035, “Synthesis and biological activity of benzo-fused 7-deazaadenosine analogues. 5- and 6-substituted 4-amino- or 4-alkylpyrimido[4,5-b]indole ribonucleosides” (Bioorg Med Chem, 2013)
